The list is not random: actives were taken first. Their share in the collection is about 3.7%.
ERAP1 inh – blocks human ERAP1 aminopeptidase activity. Q9NZ08. recombinant ERAP1, Leu-AMC fluorescence, 60 min. inhibition, % at 10.7 µM. 0.15% of 340,000 active;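 active = mean replicate inhibition of at least 30%, or all replicates individually reaching that 30% level; inactive = mean below 30% and not every replicate reaching it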;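 note: 0% = neutral control wells and 100% = L-leucinethiol positive control wells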
DENV2 CPE rescue – inhibitors of DENV2 cytopathic effect | DENV2-infected cells, cytopathic effect rescue, plate reader | CPE inhibition, % at 9.99 µM | 1.7% of 350,000 active; in the data active = CPE inhibition above about 20%, passing the limit was not always enough; tested in BHK-21 cells;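 note: 0% = median of neutral control wells and 100% = median of positive control wells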
FGF22 binding – shifts melting point of recombinant human FGF22; Q9HCT0; recombinant FGF22 thermal shift, SYPRO orange fluorescence; percent of sucrose octasulfate shift, DMSO zero; activity (Tm shift, normalised), % at 9.99 µM; 1.5% of 340,000 active;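 active = mean Tm shift, scaled 0 neutral to 100 positive control, at about 1.3% or above, every replicate too, limit read from the data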
Target sequence (Q9HCT0 whole entry, looked up): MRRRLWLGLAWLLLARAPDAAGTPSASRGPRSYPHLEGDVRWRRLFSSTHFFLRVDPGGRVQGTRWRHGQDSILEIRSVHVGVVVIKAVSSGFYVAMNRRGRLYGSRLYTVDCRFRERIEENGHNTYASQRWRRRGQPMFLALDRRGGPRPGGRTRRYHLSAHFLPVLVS
CFTR F508del cor – CFTR F508del correction in bronchial cells; CFBE cells, YFP halide quenching; stimulated with forskolin plus potentiator P3; % fluorescence drop versus neutral controls; activity (quench increase), % at 7.58 µM; 0.36% of 350,000 active;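 active = mean added fluorescence quench of at least 8% versus neutral control, with both replicates also reaching 8%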;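 note: cells transiently co-express mutant CFTR-F508del with the halide-sensitive YFP; corrector assay measuring rescue of mutant channel to the surface after 24 h compound exposure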
E-sel inducer – induces E-selectin expression in human endothelial cells; AID 686992; P16581; activation, % at 7.58 µM; 0.37% of 260,000 active; HUVEC E-selectin immunofluorescence imaging; normalized: neutral wells 0, TNF-alpha wells 100;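 active = mean E-selectin-positive cell signal at least 10% of the positive control, reached in at least 60% of replicates, without over 20% cell loss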
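Material: HUVEC primary endothelial cells; Amount: 3,000 cells per well; Dosing: single concentration; Medium: EGM-2 growth medium on 0.1% gelatin-coated wells; Read-out basis: percent E-selectin-positive cells; Signal: immunofluorescence imaging; Control set: TNF-alpha, DMSO.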
An asterisk follows results filed as active; ? = inconclusive; . = no result shown.

SMILES	ERAP1 inh	DENV2 CPE rescue	FGF22 binding	CFTR F508del cor	E-sel inducer
Cc1ccc(S(=O)(=O)N[C@@H]2CC[C@@H](CCNC(=O)C3CC3)O[C@H]2CO)cc1	-2.8	-3.8	-0.1	0.5	-0.3
O=C(NP(=O)(N1CCCC1)N1CCCC1)C1=C(N2CCOCC2)/C(=C/c2cccc([N+](=O)[O-])c2)CC1	-3.2	-4.3	44.4*	3.4	.
Cc1cc(C(=O)CSc2nn3c(=O)c(C(C)(C)C)nnc3s2)c(C)n1C1CC1	3.8	3.2	1.7*	-0.7	.
CCOc1ccc(CCN2C(=S)N([C@@H](Cc3ccc(O)cc3)CN3CCC[C@@H]3CN3C(=S)NC[C@@H]3CC(C)C)C[C@@H]2Cc2ccccc2)cc1	.	1.0	0.0	1.9	-0.2
CC(C)CC(=O)Nc1nc(-c2ccc(S(=O)(=O)N3CCOCC3)cc2)cs1	5.3	9.4	0.0	1.2	.
COC(=O)CN1C(=O)N/C(=C/c2ccc(OC)cc2)C1=O	4.3	19.1	43.3*	2.1	.
O=C(Nc1nccs1)[C@@H]1[C@@H](CO)[C@@H]2Cn3c(cccc3=O)[C@H]1N2C(=O)C1CCCCC1	-2.4	10.0	.	-1.1	-0.2
CN1C(=O)c2cc(NC(=O)c3cnccn3)ccc2OC[C@@H]2O[C@@H](CC(=O)NCC3CCCCC3)CC[C@H]21	3.5	30.0*	-0.3	.	0.3
C[C@@H]1CN([C@H](C)CO)C(=O)c2cccc(NS(=O)(=O)c3ccccc3)c2O[C@@H]1CN(C)C(=O)Nc1ccc(F)cc1	-0.4	33.6*	-0.3	2.9	0.3
C=CCNC(=O)[C@H]1[C@@H]2C(=O)O[C@@H](c3ccccc3)[C@@H](c3ccccc3)N2[C@@H](c2ccc(OCCO)cc2)[C@]12C(=O)N(C(=O)OCCOC)c1ccc(C#Cc3ccc(OC)cc3)cc12	5.6	22.6*	0.7	-2.2	.
CC(CNC(=O)Cn1ccc(NC(=O)OCc2ccccc2)nc1=O)c1ccccc1 (configuration not stated)	1.9	35.8*	0.1	-0.4	0.1
Cc1ccccc1CN1[C@@H](Cc2ccccc2)COCCS1(=O)=O	.	.	.	2.5	1.1
COc1ccc(S(=O)(=O)N[C@@H]2CC[C@H](CCNC(=O)c3ccccc3F)O[C@@H]2CO)cc1	-0.5	11.1	-0.2	-0.2	0.8
C[C@H]1CN([C@@H](C)CO)C(=O)c2cccc(NC(=O)c3cnccn3)c2O[C@H]1CN(C)C(=O)Nc1ccc2c(c1)OCO2	-0.2	?	-0.3	-0.6	0.1
O=C1CN(C(=O)COC(=O)c2cc(S(=O)(=O)N3CCOCC3)ccc2Cl)c2ccccc2N1	2.8	-2.3	43.5*	1.9	0.7
O=C(C[C@H]1C[C@H](C(=O)N2CCCCC2)[C@@]2(CCc3ccccc3)c3[nH]c4ccc(Cl)cc4c3CCN2C1=O)NCc1cccc(C(F)(F)F)c1	.	-7.3	33.9*	-0.1	-0.4
O=C(CCc1nnc(CCCc2ccccc2)o1)NCCN1CCOC1=O	0.8	-2.9	42.9*	1.1	.
c1ccc(COc2cccc(CN3CCCCC3)c2)cc1	0.7	0.0	-0.1	3.4	.
O=C(C1CCC1)N1CC2(C1)[C@H](c1ccccc1)[C@H](CO)N2Cc1cncnc1	-1.7	1.7	.	0.0	0.0
COc1cc(N2C(=O)C=CC2=O)ccc1N1C(=O)C=CC1=O	47.8*	-0.2	-0.1	-3.5	.
C[C@@H]1CCCCO[C@@H](CN(C)C(=O)Nc2ccc3c(c2)OCO3)[C@H](C)CN([C@H](C)CO)C(=O)c2cc(NC(=O)Nc3ccccc3)ccc2O1	-0.5	7.0	-0.4	1.3	.
C=CCNC(=O)[C@H]1[C@@H]2C(=O)O[C@@H](c3ccccc3)[C@@H](c3ccccc3)N2[C@@H](c2ccc(O)cc2)[C@]12C(=O)N(C(=O)OCCOC)c1ccc(C#CCC(C(=O)OC)C(=O)OC)cc12	3.9	0.8	18.3*	-2.5	.
COc1ccc(CN(C)C[C@@H]2Oc3c(NC(=O)c4cc(C)nn4C)cccc3C(=O)N([C@H](C)CO)C[C@H]2C)cc1	-3.5	26.7*	0.1	-0.8	-0.2
CCNC(=O)Nc1ccc2c(c1)C(=O)N(C)[C@@H]1CC[C@@H](CC(=O)NCc3ccc(F)cc3)O[C@H]1CO2	5.2	1.2	0.0	2.5	0.1
O=C(c1ccccc1)C1Oc2ccccc2C2CC(c3cccs3)=NN12 (configuration not stated)	2.4	.	0.1	-0.3	7.4
SMILES	ERAP1 inh	DENV2 CPE rescue	FGF22 binding	CFTR F508del cor	E-sel inducer
CNC[C@@H]1Oc2ccc(NC(=O)Cn3cnnn3)cc2C(=O)N([C@@H](C)CO)C[C@@H]1C	-0.1	-1.1	-0.2	-0.5	0.0
COCC#Cc1ccc2c(c1)O[C@@H](CN(C)C(=O)Nc1ccccc1F)[C@H](C)CN([C@@H](C)CO)S2(=O)=O	7.1	90.1*	-0.1	2.7	-0.2
O=C(CCN1CCCCC1)N[C@@H]1CC[C@@H](CCNS(=O)(=O)c2ccc(Cl)cc2)O[C@@H]1CO	0.0	-2.0	0.4	-1.2	-0.4
COc1ccc(-c2cnc3n2CCCCC3)cc1	.	44.2*	.	1.4	0.1
C[C@@H]1CCCCO[C@H](CN(C)C(=O)c2ccncc2)[C@H](C)CN([C@@H](C)CO)C(=O)c2cc(NS(C)(=O)=O)ccc2O1	2.0	-4.6	0.0	-0.1	-0.2
C[C@@H]1CN([C@@H](C)CO)C(=O)c2cc(NC(=O)c3ccccc3)ccc2O[C@@H](C)CCCCO[C@@H]1CN(C)C(=O)CCC(F)(F)F	-4.5	28.6*	0.0	1.3	0.2
COc1ccc(CN(C)C[C@@H]2OCCCC[C@@H](C)Oc3ccc(NS(=O)(=O)c4cn(C)cn4)cc3C(=O)N([C@H](C)CO)C[C@H]2C)cc1	-4.3	-3.5	0.9	-2.5	-0.2
Cc1cccc(-c2ccc([C@@H]3[C@H](CO)N4CCCCN(C(=O)c5ccncc5)C[C@@H]34)cc2)c1	.	17.8	0.2	-0.1	0.2
C[C@@H]1CN([C@H](C)CO)C(=O)c2cc(NC(=O)NC3CCCCC3)ccc2O[C@@H](C)CCCCO[C@H]1CN(C)Cc1ccc2c(c1)OCO2	2.4	63.5*	-0.3	-0.8	-0.1
C[C@H](NC(=O)C[C@H]1C[C@@H]2c3cc(NS(C)(=O)=O)ccc3O[C@@H]2[C@@H](CO)O1)c1ccccc1	2.5	-0.6	-0.1	-2.9	-0.3
C[C@@H]1CCCCO[C@H](CN(C)S(=O)(=O)c2cn(C)cn2)[C@@H](C)CN([C@@H](C)CO)C(=O)c2cc(NC(=O)NC3CCCCC3)ccc2O1	-1.2	10.0	-0.3	-0.9	-0.1
CS(=O)(=O)c1ccccc1-c1nnc(NC(=O)c2ccc(S(=O)(=O)N3CCCC3)cc2)o1	2.5	0.7	0.2	-1.6	-0.5
c1ccc2oc(SCc3cn4ccccc4n3)nc2c1	0.4	0.0	0.1	-5.0	.
Cc1ccc2cccc(S(=O)(=O)N3CCCc4ccccc43)c2n1	0.8	5.8	43.1*	-0.8	.
O=C(Nc1ccccc1N1CCCC1)c1ccc([N+](=O)[O-])cc1Cl	2.3	10.6	43.9*	0.9	.
CC(=O)Nc1ccc(S(=O)(=O)Oc2cccc(N3C(=O)C4CC=CCC4C3=O)c2)cc1 (configuration not stated)	.	.	.	.	0.2
